Source: publication PMC5435566 (Nature chemical biology, 2017)

Tests used:
[1] = Solubility; assay type: physicochemical
[2] = target: T1, human LMPTP-A (Homo sapiens, UniProt P24666); assay: Isothermal titration calorimetry; assay type: binding
T1 sequence (P24666 1-158): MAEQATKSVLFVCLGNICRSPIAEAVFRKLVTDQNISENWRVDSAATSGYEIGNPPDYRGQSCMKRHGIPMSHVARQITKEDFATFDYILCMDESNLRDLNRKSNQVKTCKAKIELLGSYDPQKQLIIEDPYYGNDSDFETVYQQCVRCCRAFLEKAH
Outline: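 ITC was run at 23°C: 2 μl injections of 0.5 mM test compound into 50 μM human LMPTP-A, with or without 200 μM sodium orthovanadate to form the cysteine adduct. Tris runs used 10 mM Tris pH 7.5, 75 mM NaCl, 0.5 mM β-mercaptoethanol, 5% DMSO; parallel runs used phosphate buffer. Kd, ΔH and −TΔS were derived from the titrations.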

[3] = system: human LMPTP-A mutants (Y49, Y131, Y132); assay: Inhibition of LMPTP-A mutants, OMFP substrate; assay type: biochemical; conditions: 0.4 mM OMFP, versus wild-type LMPTP-A
Outline: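 Wild-type and mutant human LMPTP-A were assayed with 0.4 mM OMFP in 50 mM Bis-Tris pH 6.0, 1 mM DTT, 0.01% Triton X-100 at 37°C across test-compound concentrations. OMFP hydrolysis was monitored continuously by fluorescence (ex 485/em 525 nm) and reported as % activity, from 3 independent experiments.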

[4] = system: insulin receptor (IR) tyrosine phosphorylation in HepG2 hepatocytes; assay: IR phosphorylation in HepG2 cells; assay type: cell-based, human; conditions: 10 μM compound overnight, 10 nM insulin 5 min
Outline: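 HepG2 cells were grown in MEM with 10% FBS and pen/strep and confirmed mycoplasma-free. Cells were treated overnight with 10 μM test compound or DMSO in 0.1% FBS medium, then stimulated with 10 nM bovine insulin for 5 min at 37°C. Read-outs were anti-IRβ immunoprecipitation with pY1162/Y1163 Western blot (2 experiments) and pIRβ Y1150/Y1151 sandwich ELISA (5 experiments).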

Row | solubility [1] | Kd ([2]; Tris buffer, no vanadate) | Kd ([2]; phosphate buffer) | −TΔS ([2]; Tris buffer, no vanadate) | −TΔS ([2]; phosphate buffer) | Structure (SMILES) | inhibition of LMPTP-A mutated at Y49 and Y132 [3] | inhibition of LMPTP-A mutated at Y131 alone or in combination with Y49 and Y132 [3] | HepG2 IR phosphorylation after insulin stimulation [4]
1 | highly soluble | 8 ± 2 µM | 10 ± 2 µM | -6.4 ± 0.3 kcal/mol | -5.6 ± 0.3 kcal/mol | N#Cc1ccccc1-c1cc(NCCCN2CCCCC2)c2ccccc2n1 [Compd. 18] | substantially reduced | completely abolished | –
2 | – | – | – | – | – | c1ccc(-c2cc(SCCCN3CCCCC3)c3ccccc3n2)cc1 [Compd. 28] | – | – | had no effect
